{"source": "PubChem BioAssay AID493091", "about": "(Sanford-Burnham Center for Chemical Genomics, 2011)", "note": "Screen size: about 340,000 compounds; about 3,000 (0.88%) were called active. Many of the other results were omitted from the sample, so actives are more common in it than they were. Unmarked numbers belong to inactive results.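 Rule for the calls: active = inhibition above about 50% at 20 µM (limit read from the data); inactive = the rest.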", "data": [{"target": "Carboxy-terminal domain RNA polymerase II polypeptide A small phosphatase 1 (Homo sapiens) (UniProt Q9GZU7)", "sequence (Q9GZU7 76-261 limits assumed)": "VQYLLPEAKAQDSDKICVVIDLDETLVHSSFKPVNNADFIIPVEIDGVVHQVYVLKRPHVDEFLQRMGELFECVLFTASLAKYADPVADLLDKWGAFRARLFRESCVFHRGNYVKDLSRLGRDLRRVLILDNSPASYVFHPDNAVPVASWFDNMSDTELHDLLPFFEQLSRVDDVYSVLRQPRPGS", "assay": "Scp-1 phosphatase inhibitors, primary screen, biochemical, colorimetric, uHTS (AID 493091);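 note: plate controls were DMSO wells with enzyme for no effect and wells lacking enzyme for full effect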", "conditions": "Recombinant Scp1, phosphopeptide, malachite green phosphate absorbance; at 20 µM; hits give high values", "in_short": "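System: SCP-1 catalytic domain; Reagent: Phospho 17-mer peptide substrate; Doses: one concentration, 20 µM, with 1.0% DMSO; Incubation: 45 min room-temperature reaction, 5 min colour, 30 min stabiliser; Signal: Phosphate-binding colour reagent, absorbance read at 630 nm.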", "values": [{"compound": "CC(=O)OCCC(C)C", "inhibition": "12.2%"}, {"compound": "Cc1ccc(OCC(=O)NCCCNC(=O)c2cccnc2)cc1C", "inhibition": "3.67%"}, {"compound": "O=C(NCCN1C(=O)S/C(=C\\c2cccnc2)C1=O)c1cccc(OC(F)F)c1", "inhibition": "-7.82%"}, {"compound": "COc1ccccc1OCCNC(=O)C(CCSC)NC(=O)COc1ccccc1", "note": "(stereo unspecified)", "inhibition": "-8.06%"}, {"compound": "COc1ccc(NC2CCCN(C(=O)c3ccncc3)C2)cc1", "note": "(stereo unspecified)", "inhibition": "3.08%"}, {"compound": "COc1ccc(Cl)cc1NC(=O)CCS(=O)(=O)c1ccc(Br)cc1", "inhibition": "94.5% (active)"}, {"compound": "Cc1ccc(NC(=O)c2cc(-c3ccc(C)o3)nc3ccccc23)nc1", "inhibition": "67.5% (active)"}, {"compound": "O=C(COC(=O)c1cnc(Cl)c(Cl)c1)NCc1ccco1", "inhibition": "53.3% (active)"}, {"compound": "Cc1ccc(-c2c3c(=O)n(C)c(=O)n(C)c3cn2-n2cnnc2)cc1", "inhibition": "-6%"}, {"compound": "CCOc1ccc(NC(=O)c2ccc(NC(=O)COC(=O)c3ccc(NC(=O)CC#N)cc3)cc2)cc1", "inhibition": "85.9% (active)"}, {"compound": "COc1cccc(/C=N/NC(=O)c2[nH]nc3c2CCc2ccccc2-3)c1O", "inhibition": "89% (active)"}, {"compound": "COc1ccc(Cc2nnc(SCC(=O)Nc3ccc(C)c(Cl)c3)[nH]c2=O)cc1", "inhibition": "48%"}, {"compound": "COc1cnn(-c2ccc([N+](=O)[O-])cc2)c(=O)c1Cl", "inhibition": "-3.84%"}, {"compound": "CN1CCN(C2Cc3ccc(Cl)cc3Sc3ccc(F)cc32)CC1", "note": "(stereo unspecified)", "inhibition": "-3.27%"}, {"compound": "Cc1ccc(S(=O)(=O)Nc2nc(N)n(-c3ccccc3)n2)cc1", "inhibition": "-3.38%"}, {"compound": "Cc1ccc(NC(=O)CN2C(=O)NC(C)(c3ccc(Cl)cc3)C2=O)c(Br)c1", "note": "(stereo unspecified)", "inhibition": "-3.83%"}, {"compound": "Cc1ccccc1C1CC(c2cccs2)=NN1S(C)(=O)=O", "note": "(stereo unspecified)", "inhibition": "4.93%"}, {"compound": "O=C(NNC(=O)c1ccccc1[N+](=O)[O-])Nc1ccccc1C(F)(F)F", "inhibition": "0.19%"}, {"compound": "O=C(c1ccc2c(c1)OCO2)N1CCNc2ccccc2C1", "inhibition": "54.2% (active)"}, {"compound": "COc1ccccc1/C=C/C=N/NC(=O)CN1CCN(Cc2ccccc2)CC1", "inhibition": "-7.3%"}, {"compound": "Cc1cc(NC(=O)[C@H](C)NC(=O)c2ccco2)ccc1Br", "inhibition": "-11%"}, {"compound": "NC(=O)c1nsc(C(=O)N(CCCN2CCOCC2)C(C(=O)NC2CCCCC2)c2ccc(Cl)cc2)c1N", "note": "(stereo unspecified)", "inhibition": "-5.84%"}, {"compound": "Cc1ccc(C(=O)NNC(=O)c2cc3cc4ccccc4nc3s2)cc1", "inhibition": "83.1% (active)"}, {"compound": "CCOC(=O)C(=Cc1ccccc1OC)C(=O)OCC", "inhibition": "-0.82%"}, {"compound": "Cc1ccc(C(=O)NNC(=O)c2ccc3c(c2)OCCO3)cc1", "inhibition": "-11.5%"}, {"compound": "O=C(N/N=C/c1ccccc1O)C1CCCC1", "inhibition": "-10.5%"}, {"compound": "O=C(COc1ccc(Cl)cc1)Nc1ccccc1CO", "inhibition": "-5.63%"}, {"compound": "C=CCc1cccc(/C=N/NC(=O)COc2ccc(-n3cnnn3)cc2)c1O", "inhibition": "-8.78%"}, {"compound": "Cc1onc(-c2c(F)cccc2Cl)c1C(=O)Nc1cccc(S(=O)(=O)N2CCCCC2)c1", "inhibition": "-7.5%"}, {"compound": "O=C(O)c1ccc(N/N=C/c2ccc3ncccc3c2)cc1", "inhibition": "50.4% (active)"}, {"compound": "COc1ccc(C(=O)COC(=O)CNC(=O)c2cccs2)cc1Br", "inhibition": "-0.77%"}, {"compound": "CCC(=O)Nc1ccccc1N1CCN(S(C)(=O)=O)CC1", "inhibition": "53.6% (active)"}, {"compound": "O=C(CCC1CCCN(C(=O)c2ccc(F)c(F)c2)C1)N1CCN(c2ccccn2)CC1", "note": "(stereo unspecified)", "inhibition": "-8.35%"}, {"compound": "COc1ccc(C(=O)NC(=S)Nc2ccccc2N2CCN(S(C)(=O)=O)CC2)cc1OC", "inhibition": "-10.7%"}, {"compound": "CN(C(=O)COC(=O)c1cc(-c2ccco2)nc2ccccc12)C1CCS(=O)(=O)C1", "note": "(stereo unspecified)", "inhibition": "88.8% (active)"}, {"compound": "CN(C)c1nc2n(c(=O)n1)CCO2", "inhibition": "1.74%"}, {"compound": "CCOC(=O)C1CCCN(C(=O)/C=C/c2ccc(OC)cc2)C1", "note": "(stereo unspecified)", "inhibition": "0.29%"}, {"compound": "Cc1cc(C)n2nc(SCC(=O)NC(=O)NCc3ccco3)nc2n1", "inhibition": "7.37%"}, {"compound": "C/C=C(/C)C(=O)Nc1cccc(C2=NOC3(C2)C[C@@H](C(N)=O)N(C(=O)C2(C)CC2)C3)c1", "note": "(stereo partly specified)", "inhibition": "-2.33%"}, {"compound": "O=C(CCn1ccc([N+](=O)[O-])n1)Nc1nccs1", "inhibition": "-5.19%"}, {"compound": "Cc1cc(C)nc(SCc2cn3c(C)cc(C)nc3n2)n1", "inhibition": "-3.52%"}, {"compound": "CC(=O)Nc1ccc(S(=O)(=O)NC(C)C(=O)OCCOc2ccc(F)cc2)cc1", "note": "(stereo unspecified)", "inhibition": "-7.64%"}, {"compound": "Cc1cccc(NC(=O)CSc2nc3c(c(=O)[nH]2)CCC3)c1C", "inhibition": "-1.16%"}, {"compound": "O=C(Nc1nc(-c2ccco2)c(-c2ccco2)s1)c1ccco1", "inhibition": "-3.82%"}, {"compound": "CSc1ccc(C#N)cc1NC(=O)c1cccc(Cl)c1", "inhibition": "-21.5%"}, {"compound": "O=C(COC(=O)c1cnccn1)Nc1cccc2ccccc12", "inhibition": "-9.56%"}, {"compound": "CCCc1nc2c(c(=O)c3ccccc3n2C)c(=O)n1C1CCCCCC1", "inhibition": "2.39%"}, {"compound": "CCOc1cc(C(=O)O)ccc1OCCOc1ccccc1", "inhibition": "6.63%"}, {"compound": "COc1ccc(C(=O)N(Cc2ccccc2)c2ccc(C)cc2)cc1S(=O)(=O)N1CCOCC1", "inhibition": "-6.19%"}, {"compound": "Cc1ccc(CN2CCN(Cc3cn(C)nc3-c3ccccc3)CC2CCO)o1", "note": "(stereo unspecified)", "inhibition": "-12.6%"}, {"compound": "C[C@H](NC(=O)c1nc[nH]c1C(=O)NCC(=O)OC(C)(C)C)C(=O)OCc1ccccc1", "inhibition": "-3.03%"}, {"compound": "O=C1NC(c2ccccc2)Cc2ccncc21", "note": "(stereo unspecified)", "inhibition": "5.3%"}, {"compound": "O=C(NCc1ccccn1)C1CCN(S(=O)(=O)c2ccc(Br)cc2)CC1", "inhibition": "3.99%"}, {"compound": "O=C(O)c1ccn(COc2ccc(Br)cc2)n1", "inhibition": "-2.51%"}, {"compound": "CC(C)(C)c1cc2cccnc2n1Cc1cccc(F)c1", "inhibition": "-1.78%"}, {"compound": "CCN(CC)CCN(C(=O)c1cccc([N+](=O)[O-])c1)c1nc2ccc(OC)cc2s1", "inhibition": "-1.97%"}]}]}
